Experimental data: ChEMBL document CHEMBL2040768, “Synthesis, antimicrobial and cytotoxic activities of sulfone linked bis heterocycles” (Eur J Med Chem, 2012)
Active and inactive are the calls of the source. The rule behind the calls is not given here.

What was measured:
Staphylococcus aureus [1] = assay: Antibacterial activity against Staphylococcus aureus at 50 ug/ml after 24 hrs by agar well diffusion method; assay type: functional; details: for zone of inhibition at 50 µg/mL: read-out: DIZ
Outline: (§1)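 Agar well diffusion. Nutrient plates swabbed with 24 h broth culture of the bacterium; 6 mm wells bored and loaded with DMSO solutions of compound (wells at 50 and 100 per well). Chloramphenicol positive control, DMSO negative control. Plates held 37 °C, 24 h; inhibition zone diameter (mm) measured, mean of duplicates.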

Staphylococcus aureus [2] = assay: Antibacterial activity against Staphylococcus aureus at 100 ug/ml after 24 hrs by agar well diffusion method; assay type: functional; details: for zone of inhibition at 100 µg/mL: read-out: DIZ; outline: as §1
Bacillus subtilis [3] = assay: Antibacterial activity against Bacillus subtilis at 50 ug/ml after 24 hrs by agar well diffusion method; assay type: functional; details: for zone of inhibition at 50 µg/mL: read-out: DIZ; outline: as §1
Bacillus subtilis [4] = assay: Antibacterial activity against Bacillus subtilis at 100 ug/ml after 24 hrs by agar well diffusion method; assay type: functional; details: for zone of inhibition at 100 µg/mL: read-out: DIZ; outline: as §1
Pseudomonas aeruginosa [5] = assay: Antibacterial activity against Pseudomonas aeruginosa at 50 ug/ml after 24 hrs by agar well diffusion method; assay type: functional; details: for zone of inhibition at 50 µg/mL: read-out: DIZ; outline: as §1
Pseudomonas aeruginosa [6] = assay: Antibacterial activity against Pseudomonas aeruginosa at 100 ug/ml after 24 hrs by agar well diffusion method; assay type: functional; details: for zone of inhibition at 100 µg/mL: read-out: DIZ; outline: as §1
Klebsiella pneumoniae [7] = assay: Antibacterial activity against Klebsiella pneumoniae at 50 ug/ml after 24 hrs by agar well diffusion method; assay type: functional; details: for zone of inhibition at 50 µg/mL: read-out: DIZ; outline: as §1
Klebsiella pneumoniae [8] = assay: Antibacterial activity against Klebsiella pneumoniae at 100 ug/ml after 24 hrs by agar well diffusion method; assay type: functional; details: for zone of inhibition at 100 µg/mL: read-out: DIZ; outline: as §1
Aspergillus niger [9] = assay: Antifungal activity against Aspergillus niger at 50 ug/ml after 48 hrs by agar well diffusion method; assay type: functional; details: for zone of inhibition at 50 µg/mL: read-out: DIZ
Outline: (§2)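 Fungal agar well diffusion. Plates swabbed with fungal culture, 6 mm wells filled with DMSO solutions of compound (50 and 100 per well). Ketoconazole positive and DMSO negative controls. Plates incubated 28 °C for 48 h; zone of inhibition diameter (mm) read, average of duplicates.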

Aspergillus niger [10] = assay: Antifungal activity against Aspergillus niger at 100 ug/ml after 48 hrs by agar well diffusion method; assay type: functional; details: for zone of inhibition at 100 µg/mL: read-out: DIZ; outline: as §2
Penicillium chrysogenum [11] = assay: Antifungal activity against Penicillium chrysogenum at 50 ug/ml after 48 hrs by agar well diffusion method; assay type: functional; details: for zone of inhibition at 50 µg/mL: read-out: DIZ; outline: as §2
Penicillium chrysogenum [12] = assay: Antifungal activity against Penicillium chrysogenum at 100 ug/ml after 48 hrs by agar well diffusion method; assay type: functional; details: for zone of inhibition at 100 µg/mL: read-out: DIZ; outline: as §2
A549 = assay: Cytotoxicity against human A549 cells up to 0.2 mM after 72 hrs by MTT assay

Row | Structure (SMILES) | zone of inhibition at 50 µg/mL (Staphylococcus aureus [1]) | zone of inhibition at 100 µg/mL (Staphylococcus aureus [2]) | zone of inhibition at 50 µg/mL (Bacillus subtilis [3]) | zone of inhibition at 100 µg/mL (Bacillus subtilis [4]) | zone of inhibition at 50 µg/mL (Pseudomonas aeruginosa [5]) | zone of inhibition at 100 µg/mL (Pseudomonas aeruginosa [6]) | zone of inhibition at 50 µg/mL (Klebsiella pneumoniae [7]) | zone of inhibition at 100 µg/mL (Klebsiella pneumoniae [8]) | zone of inhibition at 50 µg/mL (Aspergillus niger [9]) | zone of inhibition at 100 µg/mL (Aspergillus niger [10]) | zone of inhibition at 50 µg/mL (Penicillium chrysogenum [11]) | zone of inhibition at 100 µg/mL (Penicillium chrysogenum [12]) | Activity (A549) | also measured
1 | Nn1c(CS(=O)(=O)Nc2ccc(Cl)cc2)nnc1CS(=O)(=O)C1CNN=C1S(=O)(=O)c1ccc(Cl)cc1 (stereo unspecified) | 25 mm | 27 mm | 24 mm | 27 mm | 21 mm | 24 mm | 28 mm | 30 mm | 28 mm | 30 mm | 29 mm | 32 mm | inactive | 
2 | O=S(=O)(Cc1nnc(CS(=O)(=O)c2c[nH]nc2S(=O)(=O)c2ccccc2)s1)Nc1ccccc1 | 16 mm | 17 mm | 15 mm | 17 mm | 10 mm | 12 mm | 14 mm | 16 mm | 15 mm | 17 mm | 16 mm | 19 mm | inactive | 
3 | Cc1ccc(NS(=O)(=O)Cc2nnc(CS(=O)(=O)c3c[nH]cc3S(=O)(=O)c3ccc(C)cc3)o2)cc1 |  |  |  |  |  |  |  |  |  |  |  |  | inactive | diameter of the inhibition zone (DIZ) (Staphylococcus aureus [1]): inactive; diameter of the inhibition zone (DIZ) (Staphylococcus aureus [2]): inactive; diameter of the inhibition zone (DIZ) (Bacillus subtilis [3]): inactive; diameter of the inhibition zone (DIZ) (Bacillus subtilis [4]): inactive; diameter of the inhibition zone (DIZ) (Pseudomonas aeruginosa [5]): inactive; diameter of the inhibition zone (DIZ) (Pseudomonas aeruginosa [6]): inactive; diameter of the inhibition zone (DIZ) (Klebsiella pneumoniae [7]): inactive; diameter of the inhibition zone (DIZ) (Klebsiella pneumoniae [8]): inactive; diameter of the inhibition zone (DIZ) (Aspergillus niger [9]): inactive; diameter of the inhibition zone (DIZ) (Aspergillus niger [10]): inactive; diameter of the inhibition zone (DIZ) (Penicillium chrysogenum [11]): inactive; diameter of the inhibition zone (DIZ) (Penicillium chrysogenum [12]): inactive
4 | Nn1c(CS(=O)(=O)/C=C/S(=O)(=O)c2ccccc2)nnc1CS(=O)(=O)Nc1ccccc1 | 21 mm | 23 mm | 24 mm | 26 mm | 17 mm | 18 mm | 26 mm | 28 mm | 21 mm | 24 mm | 23 mm | 26 mm | inactive | 
5 | O=S(=O)(Cc1nnc(CS(=O)(=O)c2c[nH]cc2S(=O)(=O)c2ccc(Cl)cc2)s1)Nc1ccc(Cl)cc1 | 26 mm | 27 mm | 27 mm | 29 mm | 23 mm | 25 mm | 29 mm | 30 mm | 29 mm | 31 mm | 30 mm | 33 mm | inactive | 
6 | Cc1ccc(NS(=O)(=O)Cc2nnc(CS(=O)(=O)c3c[nH]cc3S(=O)(=O)c3ccc(C)cc3)n2N)cc1 | 16 mm | 18 mm | 19 mm | 21 mm | 13 mm | 15 mm | 21 mm | 23 mm | 18 mm | 19 mm | 18 mm | 21 mm | inactive | 
7 | O=S(=O)(/C=C/S(=O)(=O)c1ccccc1)Cc1nnc(CS(=O)(=O)Nc2ccccc2)o1 | 10 mm | 13 mm | 12 mm | 14 mm |  |  |  |  |  |  |  |  | inactive | diameter of the inhibition zone (DIZ) (Pseudomonas aeruginosa [5]): inactive; diameter of the inhibition zone (DIZ) (Pseudomonas aeruginosa [6]): inactive; diameter of the inhibition zone (DIZ) (Klebsiella pneumoniae [7]): inactive; diameter of the inhibition zone (DIZ) (Klebsiella pneumoniae [8]): inactive; diameter of the inhibition zone (DIZ) (Aspergillus niger [9]): inactive; diameter of the inhibition zone (DIZ) (Aspergillus niger [10]): inactive; diameter of the inhibition zone (DIZ) (Penicillium chrysogenum [11]): inactive; diameter of the inhibition zone (DIZ) (Penicillium chrysogenum [12]): inactive
8 | Cc1ccc(NS(=O)(=O)Cc2nnc(CS(=O)(=O)/C=C/S(=O)(=O)c3ccc(C)cc3)n2N)cc1 | 20 mm | 22 mm | 23 mm | 25 mm | 15 mm | 17 mm | 25 mm | 27 mm | 19 mm | 23 mm | 22 mm | 25 mm | inactive | 
9 | Cc1ccc(NS(=O)(=O)Cc2nnc(CS(=O)(=O)C3CNN=C3S(=O)(=O)c3ccc(C)cc3)n2N)cc1 (stereo unspecified) | 13 mm | 15 mm | 16 mm | 18 mm | 12 mm | 15 mm | 18 mm | 20 mm | 13 mm | 16 mm | 15 mm | 18 mm | inactive | 
10 | Cc1ccc(NS(=O)(=O)Cc2nnc(CS(=O)(=O)/C=C/S(=O)(=O)c3ccc(C)cc3)o2)cc1 |  |  |  |  |  |  |  |  |  |  |  |  | inactive | diameter of the inhibition zone (DIZ) (Staphylococcus aureus [1]): inactive; diameter of the inhibition zone (DIZ) (Staphylococcus aureus [2]): inactive; diameter of the inhibition zone (DIZ) (Bacillus subtilis [3]): inactive; diameter of the inhibition zone (DIZ) (Bacillus subtilis [4]): inactive; diameter of the inhibition zone (DIZ) (Pseudomonas aeruginosa [5]): inactive; diameter of the inhibition zone (DIZ) (Pseudomonas aeruginosa [6]): inactive; diameter of the inhibition zone (DIZ) (Klebsiella pneumoniae [7]): inactive; diameter of the inhibition zone (DIZ) (Klebsiella pneumoniae [8]): inactive; diameter of the inhibition zone (DIZ) (Aspergillus niger [9]): inactive; diameter of the inhibition zone (DIZ) (Aspergillus niger [10]): inactive; diameter of the inhibition zone (DIZ) (Penicillium chrysogenum [11]): inactive; diameter of the inhibition zone (DIZ) (Penicillium chrysogenum [12]): inactive
11 | O=S(=O)(Cc1nnc(CS(=O)(=O)c2c[nH]nc2S(=O)(=O)c2ccc(Cl)cc2)s1)Nc1ccc(Cl)cc1 | 27 mm | 29 mm | 28 mm | 31 mm | 24 mm | 26 mm | 30 mm | 33 mm | 30 mm | 32 mm | 31 mm | 34 mm | inactive | 
12 | O=S(=O)(Cc1nnc(CS(=O)(=O)c2c[nH]nc2S(=O)(=O)c2ccc(Cl)cc2)o1)Nc1ccc(Cl)cc1 | 20 mm | 23 mm | 21 mm | 22 mm | 19 mm | 21 mm | 23 mm | 24 mm | 20 mm | 23 mm | 21 mm | 24 mm | inactive | 
